Experimental findings from PMC8063330 (Oncology Letters, 2021) are described below.

One assay relates to c-myc in MKN-45 cells. Kind of assay: c-myc level by western blotting in MKN-45. The settings on record: 24 h. The format is cell-based. In outline:
(§1)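 Cells grown in RPMI-1640 with 10% FBS and exposed to test compound. Lysates run on SDS-PAGE and immunoblotted for c-Myc with tubulin as loading reference. HRP secondaries, ECL detection.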
A general note: A western blot detects proteins with antibodies after separation by electrophoresis.

A further assay relates to c-myc in SNU-638 cells. Kind of assay: c-myc level by western blotting in SNU-638. The format is cell-based. The note with it: 24 h. In outline:
as §1

As to `CCNC(=O)C[C@@H]1N=C(c2ccc(Cl)cc2)c2cc(OC)ccc2-n2c(C)nnc21` [I-BET-762], the c-myc level entry with c-myc in MKN-45 cells is “did not downregulate the c-myc level”; with c-myc in SNU-638 cells, “downregulated the c-myc level”.
